Only a selection was taken, and hits are over-represented in it overall.
PTEN del growth = growth suppressors of cells with PTEN tumor suppressor deletion | viability, % at 10 µM | HCT116 PTEN-null viability, CellTiter-Glo, 60 h; hits give low values | actives 1.2% (n = 140,000) | AID 827;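 active means viability at or below a set limit, 4 SD under the median of all tested compounds, cut at about 3.7% in these data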;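 further: PTEN knockout HCT116 line with beta catenin targeted HCT116 as companion control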
HUVEC inhibit = blocks proliferation of human endothelial cells; HUVEC proliferation, CellTiter-Glo luminescence, 72 h; hits give low values; viability, % at 10 µM (by protocol); actives 1.1% (n = 86,000); AID 648;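 active means viability at or below 30%; inactive means viability above 30%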;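 further: 100% = median luminescence of DMSO-only cell control wells on each plate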
H69AR growth 86K = growth inhibitors of human H69AR lung tumor cells. H69AR lung tumor viability, ATP luminescence, 72 h; hits give low values. viability, % at 10 µM. actives 6% (n = 85,000). AID 598;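 active means viability at or below 40%; inactive means viability above 40%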;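 further: multidrug resistant small cell line overexpressing MRP-1 efflux transporter; 100% = mean luminescence of untreated control wells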
Lung fibro prol = blocks proliferation of human lung fibroblasts | actives 1.1% (n = 85,000) | AID 719 | LL 47 human lung fibroblast viability, ATP luminescence; hits give low values | viability, % at 10 µM;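 active means viability at or below 50% in the single dose screen; inactive means viability above 50%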;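 further: compound exposure lasted 72 h before the ATP readout; 100% = median luminescence of untreated cell-only wells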
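Signal: luminescent ATP detection, CellTiter-Glo; assay system: LL 47 human lung fibroblasts; input: 1,150 cells/well; incubation: overnight cell rest, 72 h compound treatment at 37 °C; measure: % viability versus median cells-only luminescence; medium: IMEM growth medium with 15% fetal bovine serum; dosing: compound addition at 0.1% DMSO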
Candida biofilm = kills Candida albicans biofilms; C. albicans biofilm + clotrimazole, Alamar Blue; actives 0.14% (n = 85,000); AID 834; inhibition, % at 6 µM;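 active means inhibition above 20%; inactive means inhibition below 20%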;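 further: preformed 24 hr biofilms exposed to compound for 48 hr; 0% = biofilm without compound and 100% = blank killed by clotrimazole plus chlorhexidine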
bCat KO growth = beta-catenin-lacking colon tumor cell growth suppression; actives 1.5% (n = 140,000); HCT116 beta-catenin knockout viability, CellTiter-Glo, 60 h; hits give low values; AID 818; viability, % at 10 µM;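 active means viability at or under a set limit, the compound median less 4 SD, cut at about 6% in these data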;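 further: 0% = Hyamine 1622 control at 20 µM and 100% = untreated cell control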
Starred values were filed as active, the others as inactive; . = not tested or not shown.

SMILES	PTEN del growth	HUVEC inhibit	H69AR growth 86K	Lung fibro prol	Candida biofilm	bCat KO growth
Cc1ccc(-c2cc(-c3ccc(F)cc3)nc(N)c2C#N)o1	52.6	67.8	13.6*	93.0	1.1	49.0
Clc1ccc(N=c2ssnc2Cl)cc1	80.4	67.1	1.9*	84.0	6.3	86.0
Cc1ccc(S(=O)(=O)N2CCOCC2)cc1C(=O)OCC(=O)NC1CCS(=O)(=O)C1 (stereo not given)	99.5	.	.	.	.	92.1
O=C(Cn1nnc(-c2ccccc2)n1)OCc1ccccc1	103.7	.	.	.	.	91.5
N/C(Cc1ccc(Cl)cc1)=N\OC(=O)c1cccc2ccccc12	41.3	1.4*	-0.4*	56.7	0.0	38.7
CC(C)n1c(SCC(=O)Nc2nc3ccccc3s2)nc2c1c(=O)n(C)c(=O)n2C	62.3	68.8	29.1*	95.6	6.5	72.6
O=C(CCCc1ccccc1)Nc1cccnc1	87.0	97.2	109.9	108.7	1.3	90.7
Cn1c(-c2ccc3ccccc3n2)nc2cnccc21	57.1	28.8*	74.0	86.8	3.9	65.6
CCN(CC)S(=O)(=O)c1cc(C)ccc1SC	80.8	.	.	.	.	89.6
O=C(NCCF)[C@H]1C[C@@H]1[C@H](NP(=O)(c1ccccc1)c1ccccc1)c1ccccc1	98.9	.	.	.	.	105.8
S=C(Nc1ccccc1)Nc1nc2ccccc2n1CCOc1ccc(Br)cc1	2.1*	.	.	.	.	1.6*
COC(=O)C1=C(O)/C(=C\c2ccc(CNS(=O)(=O)c3ccccc3)o2)N=C1C	100.5	.	.	.	.	101.4
COc1ccc(CNc2nc3ccccc3n2Cc2ccccc2)cc1OC	81.4	.	.	.	.	81.7
CNC(=O)C1C(=S)NC(N)=C(C#N)C1c1ccccc1 (stereo not given)	1.0*	.	.	.	.	0.5*
CC(=O)NC1=NN(C(C)=O)C(C)(c2cccs2)S1 (stereo not given)	21.5	76.0	28.4*	57.1	4.0	17.5
CC(C)C(=O)NC(c1ccc([N+](=O)[O-])cc1)c1c(O)ccc2ccccc12 (stereo not given)	1.8*	.	.	.	.	2.0*
CCn1cc(C(=O)OCC(=O)NCc2ccc3c(c2)OCO3)c(=O)c2ccc(C)nc21	86.0	91.4	11.2*	106.2	8.3	92.2
Cc1ccc(OCC(O)Cn2c(=N)n(Cc3ccccc3)c3ccccc32)cc1 (stereo not given)	1.6*	6.5*	88.3	1.9*	0.7	1.4*
Cc1nc(-n2[nH]c3c(c2=O)CCCC3)[nH]c(=O)c1Cc1ccccc1	3.2*	.	.	.	.	5.3*
CCOC(=O)Cc1csc(NC(=O)CSc2nnnn2-c2ccc(C)cc2C)n1	95.5	93.7	95.8	105.4	.	103.0
CCOC(=O)N1CCC(Nc2c(N3CCN(c4cc(Cl)ccc4C)CC3)c(=O)c2=O)CC1	59.0	82.4	64.0	89.9	-12.8	63.0
Cc1cc(C)c2nc(SCC(=O)N3CC(=O)Nc4ccccc43)c(C#N)cc2c1	20.0	42.7	23.9*	63.0	10.2	18.0
CCC1Oc2ccc(C)cc2N(CC(=O)N(Cc2cccnc2)Cc2cccc(F)c2)C1=O (stereo not given)	81.3	87.2	42.7	90.2	10.6	79.2
CC(=O)Oc1ccc2ccccc2c1C(NC(=O)Cc1ccccc1)c1ccccc1Cl (stereo not given)	1.4*	.	.	.	.	3.9*
O=C(Nc1nc2ccc(S(=O)(=O)N3CCCCC3)cc2s1)c1ccncc1	92.0	83.0	83.8	92.9	-0.9	94.0
SMILES	PTEN del growth	HUVEC inhibit	H69AR growth 86K	Lung fibro prol	Candida biofilm	bCat KO growth
COc1ccc(C(=O)Nc2nc3cc(OC)c(OC)cc3c(=O)[nH]2)cc1	12.5	56.6	13.3*	77.7	4.5	17.0
Cn1c(=O)cc(SCC(=O)NCC2COc3ccccc3O2)c2ccccc21 (stereo not given)	99.3	102.2	82.5	39.6*	8.5	92.6
Cc1ccccc1Cn1ccc(NC(=O)c2cnn3c(C(F)(F)F)cc(-c4ccco4)nc23)n1	64.6	75.1	34.0*	100.4	6.6	58.3
CCOc1ccc2nc(NC(=O)Cn3cnc4c3c(=O)n(C)c(=O)n4C)sc2c1	102.2	97.0	91.4	104.3	7.7	88.5
CCOc1ccc2c(c1)-c1c(ssc1=S)C(C)(C)N2C	78.6	77.3	32.3*	97.4	7.9	78.5
O=C(CC1CCCCC1)Nc1ncn[nH]1	90.5	100.4	86.1	96.5	0.5	88.9
N#C/C(=C\c1ccc(-c2ccccc2)o1)C(=O)Nn1cnnc1	94.5	.	.	.	.	106.0
C=CCn1c(=O)c2c3c(sc2n2c(Nc4ccc(C(=O)OCC)cc4)nnc12)CCCC3	78.1	86.1	38.7*	103.7	-1.8	84.5
CCCn1c2ccccc2c2nnc(SC(CC)C(=O)Nc3cc(C)on3)nc21 (stereo not given)	86.9	106.4	31.8*	109.6	3.1	81.9
CCN(CC)CCNc1ncnc2c1sc1nc(N3CCOCC3)c3c(c12)CC(C)(C)SC3	1.5*	7.2*	2.6*	2.6*	9.5	1.6*
C=CCNC(=S)N(CC=C)C1CCS(=O)(=O)C1 (stereo not given)	103.5	.	.	.	.	99.7
CC(C)(C)OC(=O)N1CCC(c2cc(=O)n3[nH]c(-c4ccc(Cl)cc4)cc3n2)CC1	21.9	73.0	10.9*	75.8	6.0	24.8
O=C(CSc1nnc(CNc2ccc(F)cc2)o1)N1c2ccccc2Sc2ccccc21	60.2	.	.	.	.	65.9
COCCCNC(=O)c1ccc(Cn2c(=O)c3ccccc3n(Cc3ccccc3C)c2=O)cc1	84.3	59.3	18.8*	87.9	6.1	96.5
CCc1ccc(C2(C)SC(NC(C)=O)=NN2C(C)=O)cc1 (stereo not given)	83.8	.	.	.	.	89.8
N=c1n(CC(=O)c2ccc([N+](=O)[O-])cc2)c2ccccc2n1Cc1ccc(Cl)cc1	1.6*	.	.	.	.	1.3*
O/N=C\c1cccn1-c1ccc(Br)cc1	93.9	94.4	47.6	101.6	7.5	100.9
N/C(=N/O)c1nc(N2CCCC2)nc(N(c2ccccc2)c2ccccc2)n1	88.4	87.0	52.6	84.7	7.3	89.9
CSc1nc2c(c(-c3ccc(O)cc3)c1C#N)CCC2	68.1	83.0	26.2*	94.2	5.2	78.4
COc1ccc(OC)c(-c2csc(N(Cc3ccco3)C(=O)c3cccs3)n2)c1	89.0	91.8	8.8*	97.8	-0.2	85.0
Cc1cccc(-c2cc3nc4c(c(N5CCC6(CC5)OCCO6)n3n2)CCCC4)c1	.	83.9	30.8*	87.5	7.7	.
CCOC(=O)c1nnc(-c2ccc(C)cc2)nc1Sc1ccc(Cl)cc1	26.8	68.8	3.3*	73.8	0.4	35.8
CCOC(=O)Cc1cc(=O)n2[nH]c(-c3ccc(Cl)cc3)cc2n1	90.9	72.7	95.4	90.2	5.6	80.2
Cc1cc(NCCCN2CCOCC2)n2ncc(-c3ccc(Cl)cc3)c2n1	65.6	62.8	24.3*	46.0*	6.3	63.9
Cc1ccc(OCc2nc(-c3ccccn3)n[nH]2)cc1	71.9	81.8	33.4*	99.8	8.2	90.9

Assay outcomes deposited in PubChem by several laboratories.
